The text below walks through data of publication PMC10646973 (Biochemistry, 2023).

pIC50: −log10 of the molar value.

Assay [1] concerns protein arginine and protein lysine methyltransferases (PRMTs and PKMTs) in HT-29 colorectal cells. Briefly: Protein methylation marks. Particulars: HT-29 cells, 6 days, positive control. The format is cell-based. The gist of the method: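 HT-29 colorectal cells were exposed to the test compound for 6 days. Soluble protein was then extracted and immunoblotted for symmetric dimethylarginine, asymmetric dimethylarginine and trimethyl-lysine marks. The SDMA positive control was a PRMT5-specific inhibitor, and the ADMA positive control was a type I PRMT (PRMT1/4) inhibitor.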

A further assay concerns PNMT. To be noted: read-out: apparent IC50; cited from earlier work.

With `CC(=O)N1CCC(Nc2cc(C(=O)NC[C@H](O)CN3CCc4ccccc4C3)ncn2)CC1` [GSK3326595, reference compound], the “SDMA (Western blot)” value in assay [1] is recorded as “no band corresponding to SDMA”. As for `NC(=O)c1cccc(C#CCN(CC[C@H](N)C(=O)O)C[C@H]2O[C@@H](n3cnc4c(N)ncnc43)[C@H](O)[C@@H]2O)c1` [LL320], the pIC50 in the assay on PNMT is less than 4.00. `CC(C)Oc1ccc(-c2c[nH]cc2CN(C)CCN)cc1` [MS023, reference compound]: the “ADMA (Western blot)” value in assay [1] is on record as “no evidence of ADMA”.

Usually pIC50 stands for the negative decadic logarithm of the IC50, by convention in mol/L.
